An excerpt weighted towards active compounds, which were near 4.5% of everything screened.
NF-kB expr up = raises NF-kB expression in human neuronal cells | 1.6% of 190,000 active | NF-kB reporter expression; hits give high values | fold change at 12.5 µM; in the data active means fold change above about 3.3
Mdm2 ligase inh = inhibitors of human Mdm2 E3 ubiquitin ligase; Q00987; cell-based MDM2 ubiquitination luciferase reporter, 2 h; 0 = plate control, 100 = twice control, blank-subtracted; signal enhancement, % at 5 µM; 0.11% of 210,000 active; AID 1230;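 active means signal enhancement of 30% or more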;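 further: luminescence tracks abundance of the self-degrading MDM2-luciferase fusion protein; higher signal means inhibition of MDM2 E3 ligase activity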
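Test system: stable mammalian line carrying autodegrading MDM2–luciferase fusion reporter; quantity: 2000 cells in each well; times: 4 h cell settling then 2 h compound exposure, 37 °C; detection: luminescence with SteadyLite reagent, 15 min at room temperature; evaluation: percent signal gain over controls, blank-subtracted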
APP 5'UTR act = activates APP 5'UTR luciferase reporter; SH-SY5Y APP 5'UTR luciferase reporter, luminescence; zero percent = DMSO vehicle wells; activation, % at 2 µM; 1% of 190,000 active; AID 1276;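 active means activation above a set limit, based on mean plus 3 SD of controls, cut at about 140% in these data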
PERK inh = inhibitors of human PERK kinase. CHO PERK-DD fusion, SEAP luminescence translation reporter. 0.17% of 220,000 active. AID 1416. inhibition, % at 5.6 µM. Q9NZJ5;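 active means inhibition above the mean inhibition of all tested compounds plus 3 SD, set separately per screening campaign, cut at about 2.9% in these data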;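 further: PERK kinase domain activated by AP20187 dimerizer at 100 nM; 0% = DMSO with dimerizer and 100% = rapamycin at 8.4 µM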
AHR act = activates the human aryl hydrocarbon receptor | P35869 | AHR-responsive luciferase reporter cells, luminescence | activation, % at 5 µM | 2.5% of 320,000 active | AID 2796; in the data active means activation above about 47%;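 further: 0% = vehicle wells and 100% = reference agonist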
STAT1 activator = increases IFN-gamma driven STAT1 reporter signal; 2.6% of 200,000 active; NIH 3T3 STAT1-luciferase reporter, luminescence; 100% = IFN-gamma alone, no compound; activation (% of control), % at 5.5 µM;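 active means activation above the screen-wide mean activation plus 3 SD, cut at about 130% in these data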;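 further: raw ratio to IFN-gamma control signal so 100% means no change and 0% no light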
Starred values were filed as active, the others as inactive; · = no result given.

SMILES	NF-kB expr up	Mdm2 ligase inh	APP 5'UTR act	PERK inh	AHR act	STAT1 activator
Cc1ccc(S(=O)(=O)N2CCOCC2)cc1N/N=C(\C#N)c1nc2ccccc2[nH]1	0.43	-15	-19	-1	59*	99
Nc1nnc(SCc2ccc(F)cc2)n1-c1ccccc1	1.2	11	-9	1	-1	103
Cn1c(=O)c2c(SCc3cccnc3)nc(CC(C)(C)C)nc2n(C)c1=O	0.79	-19	·	0	2	99
c1ccc2oc(-c3csc(NCC4CCCO4)n3)cc2c1 (stereo not drawn)	9.1*	-34	169*	0	-1	148*
Nc1nccc(-c2ccc(-n3cnc4ccccc43)cc2)n1	0.75	-23	13	0	48*	99
COC(=O)c1cc(-c2ccc(C)cc2)n[nH]1	1.8	3	4	1	3	126
Cc1ccc(NC(=O)CN2CCN(C(=O)c3ccco3)CC2)cc1	·	·	·	·	2	·
S=C(N=Nc1ccccc1)NNc1ccccc1	3.7*	·	93	1	53*	126
Cc1ccc(C(=O)/C=C/Nc2cccc(O)c2)cc1	13*	-7	138*	0	-2	92
COc1ccc(N2Cc3ccccc3/C2=N\C(=O)Nc2ccccc2)cc1	1.1	11	21	1	0	101
CCCn1c(N)c(C(=O)CSc2nc(C)nc3sc(C)c(C)c23)c(=O)[nH]c1=O	·	·	·	·	28	·
Cc1cccc(OCC(=O)O/N=C(\N)c2ccccn2)c1C	2.2	24	72	2	2	138*
Cc1ccccc1Nc1nnc(SCC(=O)Nc2ccccc2[N+](=O)[O-])s1	0.81	-9	13	1	23	107
CN(C)/C=C1/Oc2c(ccc3ccccc23)C1=O	1.6	-11	1	1	66*	109
COc1ccccc1Nc1nc(N)nc(CN2CC(C)CC(C)C2)n1 (stereo not drawn)	1.2	-5	-6	0	7	94
Cc1ccc2[nH]c3c(N4CCOCC4)ncnc3c2c1	1.3	-9	-1	-1	73*	84
COc1cccc(N2CCN(C(=O)C3CCCN(c4ncnc5c4nc4n5CCCCC4)C3)CC2)c1 (stereo not drawn)	·	·	·	·	6	·
N#Cc1ccccc1Sc1ccccc1C(=O)NCC(c1ccco1)N1CCCC1 (stereo not drawn)	·	·	·	·	9	·
CNC(=S)NNC(=O)c1sc(-c2cc(C)on2)nc1C	·	-5	·	0	74*	·
O=C(Cn1cnc2c(oc3ccccc32)c1=O)c1ccccc1	2.7	-3	102	0	7	148*
O=C(Oc1ccc(-c2cn3c(n2)SCC3)cc1)c1ccccc1	2.1	-22	15	1	4	110
COc1cccc(/C=N/NC(=O)c2ccc(COc3ccc(Cl)cc3Cl)o2)c1	1.2	0	1	0	53*	82
O=C(CN1C2=NCCCN2c2ccccc21)c1ccc(Cl)cc1Cl	0.75	-20	-8	0	59*	110
O=C(Nc1ccc(F)cc1)Nc1csc2ccccc12	·	-8	·	0	75*	·
CCc1nnc(N/N=C/c2c(C)[nH]c3ccccc23)n1N	0.77	-6	17	-1	12	113
SMILES	NF-kB expr up	Mdm2 ligase inh	APP 5'UTR act	PERK inh	AHR act	STAT1 activator
CC(=O)c1ccc(NC(=O)c2noc3c2CCC3)cc1	4.8*	-76	138*	1	0	51
COC(=O)[C@@]12CCCN1[C@H](c1ccc(-c3ccc(C(C)=O)cc3)c(OC)c1)[C@H]1C(=O)N(C)C(=O)[C@H]12	·	·	·	·	1	·
Cc1ccc(Cn2c(C(C)Nc3nc(-c4ccc(F)cc4)cs3)nc3cc(Cl)c(Cl)cc32)cc1 (stereo not drawn)	·	·	·	·	59*	·
O=C(COC(=O)c1c[nH]c2ccccc12)Nc1ccccc1	·	·	·	·	15	·
CCCCCCCCCCCCOC(=O)C[N+](C)(C)C	·	-13	·	3.2*	-1	·
O=C(/C=C/c1ccco1)N1CCc2ccccc21	7.7*	-53	250*	0	6	90
COCCn1c(C)cc(C2=NNC(=Nc3ccccc3F)SC2)c1C	0.27	-21	-52	0	-6	32
CSc1ccc(C2c3[nH]c4ccccc4c3CCN2C(=O)c2ccnn2C)cc1 (stereo not drawn)	3	-7	71	0	37	137*
COc1ccccc1NS(=O)(=O)c1cc(NC(=O)COc2ccccc2F)ccc1N1CCOCC1	·	·	·	·	2	·
C/C(=N\Nc1ccc(C(=O)O)cc1)c1ccc2c(c1)Nc1ccccc1S2	·	-23	·	2	68*	·
Cc1ccc(NC(=O)C2CCN(S(C)(=O)=O)CC2)cc1Cl	·	·	·	·	2	·
COc1ccc(/C(N)=N/OC(=O)CSc2ccc(C)cc2)cc1	1.3	-17	9	2	1	102
CCN(CC)CCCNc1nc(-c2ccccc2)nc2ccccc12	1.1	-9	14	-1	4	111
NC(=O)c1c(NC(=O)c2ccccc2C(=O)O)sc2c1CCCC2	·	·	·	·	2	·
O=C(OCc1nnc(-c2ccc(Cl)cc2)o1)C12CC3CC(CC(O)(C3)C1)C2	1.1	-11	53	1	5	138*
O=C(Nc1nc(-c2ccncc2)cs1)c1ccco1	0.61	-34	7	1	11	118
C=CCn1c(=N)n(CC(=O)O)c2ccccc21	1.1	-5	8	1	1	99
COc1ccc(C(=O)NCC(=O)OC2CCCCC2=O)cc1 (stereo not drawn)	1.2	-12	-5	3.6*	2	100
CC1CCCC(C)N1/N=C/c1cc(Br)c(O)c(Br)c1 (stereo not drawn)	1	-4	-5	1	2	103
Cc1ccc(S(=O)(=O)N(C)C)cc1NC(=O)C1CCCCC1	·	-13	·	0	-4	·
O=C(Nc1ccccc1Cl)C(=O)c1cn(CC(=O)N2CCOCC2)c2ccccc12	·	·	·	·	73*	·
Brc1ccc2[nH]c3c(c2c1)CCC3	·	-7	·	-1	11	·
CCOC(=O)c1sc2nc3c(cc2c1N)COC(C)(C)C3	5.9*	-6	117	1	-3	136*
COc1ccccc1OCC(=O)Nc1ccccc1C(=O)N1CCCCC1	·	·	·	·	-1	·
CCc1cc2ccccc2nc1SCC(=O)Nc1cc(OC)c(OC)cc1C(=O)O	1.2	-12	-4	0	1	107
SMILES	NF-kB expr up	Mdm2 ligase inh	APP 5'UTR act	PERK inh	AHR act	STAT1 activator
COc1cccc2[nH]c3c(N4CC(C)CC(C)C4)ncnc3c12 (stereo not drawn)	1.1	-35	18	0	·	98
Clc1ccccc1-c1nnc2sc(-c3ccc4c(c3)OCO4)nn12	1.2	-11	22	0	56*	102
CCCC1=C(C(=O)OCC)C(c2cccnc2)n2nc(C)nc2N1 (stereo not drawn)	·	5	·	-2	1	·
Cc1ccnc(N(C(=O)c2cccs2)C(=O)c2cccs2)c1	2.3	-33	68	1	50*	128
O=c1[nH]c(CSc2cccc[n+]2[O-])nc2ccccc12	·	-15	·	0	48*	·
CC(C)COc1ccc(C(=O)Nc2ccccc2[N+](=O)[O-])cc1	2.8	-6	83	-1	-2	133*
c1ccc(-c2noc(COc3ccc4c(c3)OCO4)n2)cc1	4.1*	0	100	2	9	125
